In one experiment the test system is Saccharomyces cerevisiae. The experiment can be described thus: Antifungal activity against Saccharomyces cerevisiae RS 322YK (rad 52Y) assessed as DNA damaging activity. Type of experiment: functional, organism-based. The procedure, abridged: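 Growth inhibition of the rad 52 mutant strain RS322YK of *Saccharomyces cerevisiae*, measured as a zone of inhibition. Activity is reported as IC₁₂, the concentration giving a 12 mm diameter inhibition zone, in µg/ml. Sterols were also tested against the wild-type RAD⁺ strain.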

A further experiment deals with Vero. The experiment can be described thus: Cytotoxicity against african green monkey Vero cells. Type of experiment: cell-based. The note with it: Chlorocebus sabaeus.

Consider 9 compounds from ChEMBL document CHEMBL1149065, “Synthesis and structure-activity relationships of cytotoxic 7-hydroxy sterols” (J Nat Prod, 1994).

Turning to `CC(C)[C@@]1(CC[C@@H](C)[C@H]2CC[C@H]3[C@@H]4CC=C5C[C@@H](O)CC[C@]5(C)[C@H]4CC[C@]23C)CO1`, the IC12 with Saccharomyces cerevisiae is more than 8000 µg/mL.
For `C=C(CC[C@@H](C)[C@H]1CC[C@H]2[C@@H]3CC=C4C[C@@H](O)CC[C@]4(C)[C@H]3CC[C@]12C)C(C)C`, the IC12 in the experiment with Saccharomyces cerevisiae was more than 8000 µg/mL.
In the case of `CC(C)C(=O)CC[C@@H](C)[C@H]1CC[C@H]2[C@@H]3[C@H](O)C=C4C[C@@H](O)CC[C@]4(C)[C@H]3CC[C@]12C`, in the experiment with Saccharomyces cerevisiae, the IC12 turned out to be 14 µg/mL. Also, the IC50 with Vero turned out to be 9.9 µM.
In the case of `CC(C)C(=O)CC[C@@H](C)[C@H]1CC[C@H]2[C@@H]3CC=C4C[C@@H](O)CC[C@]4(C)[C@H]3CC[C@]12C`, the IC12 with Saccharomyces cerevisiae was more than 8000 µg/mL.
On to `CC(C)C(=O)CC[C@@H](C)[C@H]1CC[C@H]2[C@@H]3[C@@H](O)C=C4C[C@@H](O)CC[C@]4(C)[C@H]3CC[C@]12C`, for which, in the experiment with Saccharomyces cerevisiae, the IC12 is more than 500 µg/mL. The same compound yielded an IC50 in the experiment on Vero of 21 µM.
The like results for `C=C(CC[C@@H](C)[C@H]1CC[C@H]2[C@@H]3[C@H](O)C=C4C[C@@H](O)CC[C@]4(C)[C@H]3CC[C@]12C)C(C)C` were, in that order, 7 µg/mL and 58 µM.
On the same counts, the results for `CC(C)[C@@]1(CC[C@@H](C)[C@H]2CC[C@H]3[C@@H]4[C@H](O)C=C5C[C@@H](O)CC[C@]5(C)[C@H]4CC[C@]23C)CO1` are 0.2 µg/mL and more than 100 µM.
The like results for `C=C(CC[C@@H](C)[C@H]1CC[C@H]2[C@@H]3[C@@H](O)C=C4C[C@@H](O)CC[C@]4(C)[C@H]3CC[C@]12C)C(C)C` were, in that order, more than 8000 µg/mL and 31 µM.
Turning to `CC(C)[C@@]1(CC[C@@H](C)[C@H]2CC[C@H]3[C@@H]4[C@@H](O)C=C5C[C@@H](O)CC[C@]5(C)[C@H]4CC[C@]23C)CO1`, the IC12 in the experiment on Saccharomyces cerevisiae was more than 8000 µg/mL. For the same compound, 16 µM corresponded to half-maximal inhibition with Vero (IC50).

In general, IC50 refers to the point on the concentration scale where inhibition reaches its midpoint.
